This note sets out measurements from ChEMBL document CHEMBL1130393, “Antitumor agents. 178. Synthesis and biological evaluation of substituted 2-aryl-1,8-naphthyridin-4(1H)-ones as antitumor agents that inhibit tubulin polymerization” (J Med Chem, 1997).

Assay [1] concerns HL-60. Nature of the assay: In vitro antitumor activity against HL-60(TB) tumor cell lines. The format is functional. The settings on record: Homo sapiens.
Assay [2] deals with Tumor Cell line. Nature of the assay: In vitro antitumor activity against NCI 's human tumor cell lines. The format is functional. The settings on record: read-out: Average log GI50 (converted). An outline of the steps: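 NCI in vitro screen of 60 human tumor cell lines. […] The value is calculated from all cell lines tested.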
In assay [3] the test system is MDA-N. Nature of the assay: In vitro antitumor activity against MDA-N tumor cell lines. The format is functional. The settings on record: Homo sapiens.
The test system of assay [4] is NCI-H460. The experiment in a line: In vitro antitumor activity against NCI-H460 tumor cell lines. The settings on record: Homo sapiens. The format is functional.
For assay [5], the system named is OVCAR-3. Nature of the assay: In vitro antitumor activity against OVCAR-3 tumor cell lines. The assay is classed as functional. The settings on record: Homo sapiens.
In assay [6] the test system is PC-3. The experiment in a line: In vitro antitumor activity against PC-3 tumor cell lines. The format is functional. The settings on record: Homo sapiens.
Assay [7] concerns SF-295. Nature of the assay: In vitro antitumor activity against SF-295 tumor cell lines. The format is functional. The settings on record: Homo sapiens.
Assay [8] relates to SK-MEL-5. Nature of the assay: In vitro antitumor activity against SK-MEL-5 tumor cell lines. The format is functional. The settings on record: Homo sapiens.
For assay [9], the system named is U-251. The experiment in a line: In vitro antitumor activity against U-251 tumor cell lines. The settings on record: Homo sapiens. The format is functional.
In assay [10] the target is Tubulin (Bos taurus, UniProt Q6B856+Q862L2+Q862F3). The experiment in a line: Inhibition of tubulin polymerization. The assay is classed as functional.
In assay [11] the target is Tubulin (Bos taurus) (UniProt Q6B856+Q862L2+Q862F3). Nature of the assay: Inhibition of radiolabeled colchicine binding to tubulin. The assay is classed as protein assay. More on the design: concentration or dose not given beside the values. The settings on record: concentration not given here. An outline of the steps: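 Measured by DEAE-cellulose filter binding. The 0.1 mL mixture held bovine brain tubulin 1.0 µM, 1.0 M monosodium glutamate (pH 6.6), 1 mM MgCl2, 0.1 mM GTP, 5.0 µM [3H]colchicine, 5% DMSO and inhibitor at 5.0 µM. It was incubated 20 min at 37 °C, filtered through two DEAE-cellulose papers, washed with water and counted by liquid scintillation.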

Assay [12] relates to HCT-116. Nature of the assay: In vitro antitumor activity against HCT116 tumor cell lines. The assay is classed as functional. The settings on record: Homo sapiens.
Assay [13] deals with MDA-MB-435. Nature of the assay: In vitro antitumor activity against MDA-MB-435 NCI 's human tumor cell lines. The format is functional.
Assay [14] deals with CAKI-1. The experiment in a line: In vitro antitumor activity against CAKI-1 tumor cell lines. The format is functional. The settings on record: Homo sapiens.

The term GI50 denotes the concentration that inhibits growth by half. What is called IC50 is the point on the concentration scale where inhibition reaches its midpoint. As usually defined, the inhibition is the relative decrease from the control value, in per cent. On to `Cc1cc(C)c2c(O)cc(-c3cccc4ccccc34)nc2n1`, for which the GI50 in assay [1] is 245 nM; in assay [2] it was 1050 nM; in assay [3], 234 nM; in [4], 631 nM; in assay [5], 347 nM; in assay [6] it was 759 nM. Also, the GI50 was 589 nM in [7]; 468 nM in assay [8]; 372 nM in assay [9]; 380 nM in assay [12]; 191 nM in assay [13]; 9550 nM in [14]. Moreover, in assay [10], the IC50 is 780 nM. This molecule also had an inhibition in assay [11] of 15%.
Regarding `Cc1cccc(-c2cc(O)c3cc(C)cnc3n2)c1`, the GI50 in assay [1] is 174 nM; in assay [2], 646 nM; in [3], less than 10 nM; in assay [4], 389 nM; in assay [5] it was 251 nM; in [6] it was 309 nM. Besides, the GI50 in assay [7] is 417 nM; in assay [8] it was 288 nM; in assay [9], 170 nM; in [12], 407 nM; in [13], less than 10 nM; in [14], 437 nM. In [10], the IC50 came to 1500 nM.
On to `Cc1ccnc2nc(-c3cccc4ccccc34)cc(O)c12`, for which the GI50 is less than 10 nM in assay [1]; 35.5 nM in assay [2]; less than 10 nM in assay [3]; less than 10 nM in assay [4]; less than 10 nM in assay [5]; 19.9 nM in [6]. The GI50 in assay [7] was 10.7 nM; in [8], less than 10 nM; in assay [9], less than 10 nM; in assay [12], less than 10 nM; in assay [13], less than 10 nM; in assay [14], 12 nM. This molecule also yielded an IC50 in [10] of 930 nM. Moreover, the inhibition in assay [11] worked out at 37%.
In the case of `Cc1ccnc2nc(-c3ccc4ccccc4c3)cc(O)c12`, the GI50 in [1] was 204 nM; in [2], 1200 nM; in [3], 204 nM; in assay [4] it was 1050 nM; in assay [5] it was 1290 nM; in [6], 1380 nM. In addition, the GI50 in [7] was 1480 nM; in assay [8], 437 nM; in [9] it was 646 nM; in assay [12], 427 nM; in assay [13] it was 204 nM; in assay [14], 2400 nM. The IC50 in assay [10] is 1800 nM.
On to `Oc1cc(-c2ccc3ccccc3c2)nc2ncccc12`, for which the GI50 was 1820 nM in assay [1]; 8130 nM in assay [2]; 1660 nM in assay [3]; 3800 nM in [4]; 8320 nM in assay [5]; 10500 nM in [6]. Also, the GI50 in assay [7] is 9120 nM; in [8] it was 3470 nM; in assay [9], 4370 nM; in assay [12], 3800 nM; in assay [13], 1780 nM; in assay [14] it was 5620 nM. Moreover, the IC50 in [10] was 14000 nM.
For the molecule `Cc1cnc2nc(-c3ccc4ccccc4c3)cc(O)c2c1`, the GI50 in assay [1] was 141 nM; in assay [2], 741 nM; in assay [3], 132 nM; in [4], 398 nM; in assay [5], 355 nM; in assay [6], 407 nM. Moreover, the GI50 in [7] was 550 nM; in [8] it was 363 nM; in [9], 468 nM; in assay [12], 468 nM; in assay [13], 105 nM; in assay [14] it was 617 nM. In [10], the IC50 amounted to 2100 nM.
With `Cc1cnc2nc(-c3cccc4ccccc34)cc(O)c2c1`, the GI50 is less than 10 nM in [1]; 19.1 nM in [2]; less than 10 nM in assay [3]; less than 10 nM in assay [4]; less than 10 nM in [5]; less than 10 nM in [6]. Also, the GI50 in assay [7], in assay [8], in assay [9], in assay [12], in assay [13] and in [14] was less than 10 nM throughout. In assay [10], the IC50 stood at 550 nM. In assay [11], the inhibition was 46%.
Take `Cc1cccc(-c2cc(O)c3ccc(C)nc3n2)c1`: the GI50 in [1] was 26.9 nM; in assay [2], 97.7 nM; in assay [3], 31.6 nM; in assay [4], 17.8 nM; in assay [5], 490 nM; in [6], 138 nM. For the same molecule, the concentration for 50% growth inhibition (GI50) in assay [7] is 60.3 nM; in [8] it was 126 nM; in [9], 200 nM; in assay [12], 120 nM; in assay [13], 32.4 nM; in assay [14], 427 nM. Also, the IC50 in assay [10] was found to be 1900 nM.
Take `Cc1cccc(-c2cc(O)c3c(C)cc(C)nc3n2)c1`: the GI50 was 12900 nM in assay [1]; 38000 nM in assay [2]; 20900 nM in assay [3]; 44700 nM in assay [4]; 30200 nM in assay [5]; 31600 nM in [6]. For the same molecule, the GI50 is 64600 nM in assay [7]; 34700 nM in [8]; 53700 nM in assay [9]; 17800 nM in assay [12]; 20000 nM in assay [13]; 56200 nM in assay [14]. This molecule also displayed an IC50 in assay [10] of 2300 nM.
With `Cc1cc(C)c2c(O)cc(-c3ccc4ccccc4c3)nc2n1`, the GI50 in assay [1] is 3470 nM; in assay [2], 13500 nM; in assay [3], 3240 nM; in assay [4], 13200 nM; in assay [5], 20000 nM; in assay [6] it was 5500 nM. Besides, the GI50 in assay [7] is 14800 nM; in [8] it was 2190 nM; in [9], 15800 nM; in [12] it was 12600 nM; in assay [13], 2950 nM; in [14] it was 51300 nM. In assay [10], this molecule had an IC50 of more than 40000 nM.
For `Cc1ccc2c(O)cc(-c3cccc4ccccc34)nc2n1`, the GI50 in [1] was less than 10 nM; in assay [2] it was 66.1 nM; in [3], less than 10 nM; in assay [4], 17.4 nM; in assay [5], less than 10 nM; in [6], 30.2 nM. Further, the 50% growth inhibitory concentration (GI50) in assay [7] was 24 nM; in assay [8], 13.8 nM; in [9] it was 15.5 nM; in assay [12], less than 10 nM; in assay [13] it was less than 10 nM; in assay [14] it was 6030 nM. In assay [10], this molecule showed an IC50 of 660 nM. The molecule further had an inhibition in assay [11] of 40%.
Take `Oc1cc(-c2ccc3ccccc3c2)nc2ncc(Cl)cc12`: the GI50 in [1] was 1780 nM; in [2], 5750 nM; in [3], 1550 nM; in assay [4], 4070 nM; in assay [5] it was 2630 nM; in assay [6], 3090 nM. Moreover, the GI50 in [7] was 5500 nM; in assay [8] it was 2950 nM; in [9], 4790 nM; in assay [12], 3980 nM; in assay [13], 851 nM; in [14], 7590 nM. The same molecule displayed an IC50 in assay [10] of 2500 nM.
On to `Oc1cc(-c2cccc3ccccc23)nc2ncccc12`, for which the GI50 in assay [1] is less than 10 nM; in assay [2] it was 35.5 nM; in assay [3] it was less than 10 nM; in assay [4], 38.9 nM; in assay [5], less than 10 nM; in [6] it was 17.8 nM. Besides, the GI50 in assay [7] is less than 10 nM; in assay [8], less than 10 nM; in assay [9], 10.2 nM; in assay [12] it was less than 10 nM; in [13] it was less than 10 nM; in assay [14], 15.1 nM. For the same molecule, the IC50 in assay [10] was 1100 nM.
Regarding `Cc1ccc2c(O)cc(-c3ccc4ccccc4c3)nc2n1`, the GI50 was 1780 nM in [1]; 4570 nM in assay [2]; 1950 nM in [3]; 3800 nM in assay [4]; 3630 nM in [5]; 2630 nM in assay [6]. Also, the 50% growth inhibitory concentration (GI50) was 3800 nM in assay [7]; 3310 nM in assay [8]; 4570 nM in assay [9]; 3980 nM in assay [12]; 1580 nM in assay [13]; 5370 nM in assay [14]. The molecule also had an IC50 in assay [10] of 5100 nM.
`Cc1cccc(-c2cc(O)c3c(C)ccnc3n2)c1`: the GI50 is 18.2 nM in [1]; 57.5 nM in assay [2]; 11 nM in assay [3]; 36.3 nM in [4]; 22.4 nM in assay [5]; 33.1 nM in assay [6]. Also, the GI50 in [7] is 30.2 nM; in [8], 33.9 nM; in assay [9], 53.7 nM; in assay [12], 46.8 nM; in assay [13], less than 10 nM; in assay [14], 53.7 nM. In [10], this molecule yielded an IC50 of 1800 nM.
